# Measured values as given in PubChem BioAssay AID588621 (Sanford-Burnham Center for Chemical Genomics, 2011).
# About 890 (0.25%) of roughly 360,000 compounds were called active. Shown is part of a subset that was picked to be rich in actives. A number with no mark means an inactive call.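 How the source made its calls: active means inhibition at 20 µM, scaled per plate between control wells, above about 37% (limit read from the data); inactive means the rest.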
# Biological target: Tyrosine-protein phosphatase non-receptor type 5 (Homo sapiens) (UniProt P54829)
# Sequence (P54829 whole entry, looked up): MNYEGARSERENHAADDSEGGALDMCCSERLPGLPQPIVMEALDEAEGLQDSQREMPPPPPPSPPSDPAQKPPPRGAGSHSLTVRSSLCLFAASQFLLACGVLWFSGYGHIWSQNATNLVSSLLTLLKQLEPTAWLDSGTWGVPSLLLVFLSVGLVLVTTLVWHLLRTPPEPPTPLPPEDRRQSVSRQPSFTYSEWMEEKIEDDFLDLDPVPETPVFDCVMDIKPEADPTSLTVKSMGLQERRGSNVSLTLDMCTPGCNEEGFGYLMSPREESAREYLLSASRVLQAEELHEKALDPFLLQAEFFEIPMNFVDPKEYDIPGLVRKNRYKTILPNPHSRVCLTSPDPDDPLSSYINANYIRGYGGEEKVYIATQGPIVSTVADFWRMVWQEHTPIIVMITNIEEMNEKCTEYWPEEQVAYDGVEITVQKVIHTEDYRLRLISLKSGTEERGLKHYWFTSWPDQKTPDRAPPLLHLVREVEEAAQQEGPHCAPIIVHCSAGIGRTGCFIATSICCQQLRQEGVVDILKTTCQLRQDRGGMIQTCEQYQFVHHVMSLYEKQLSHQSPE
# Assay: STEP phosphatase inhibitors, primary screen, biochemical, fluorescence intensity, uHTS (AID 588621);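 further: 0% = DMSO with enzyme and substrate and 100% = substrate only without enzyme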
# Details: recombinant STEP, OMFP fluorogenic substrate, at 20 µM, hits give high values
# Method in brief: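 Assay system: isolated STEP enzyme / Timing: 20 min at room temperature, dark / Doses: 20 µM, 1% DMSO / Technique: fluorescence intensity, excitation 480 nm, emission 540 nm / Reagent: fluorogenic phosphatase substrate OMFP at 25 µM final / Measure: percent inhibition scaled to no-enzyme and uninhibited-enzyme controls, plate-pattern corrected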
row,SMILES,inhibition
1,COc1ccc(-n2c(-c3ccccc3)nc3ccccc3c2=O)cc1,-0.9%
2,CC1CC=CCC12C(=O)NC(=S)NC2=O (stereo not given),0%
3,O=C(c1cc2nc(-c3ccccc3)cc(-c3ccccc3)n2n1)N1CCC2(CC1)OCCO2,0.4%
4,COc1ccc(N2C(=O)/C(=C/c3ccco3)C(=O)NC2=S)cc1,63.7% (active)
5,CN(C)CCN(CC1CCCN(Cc2ccccc2F)C1)C(=O)Cc1ccc(F)c(F)c1 (stereo not given),-2%
